Measured values reported in ChEMBL document CHEMBL1221240, “An efficient one-pot synthesis of heterocycle-fused 1,2,3-triazole derivatives as anti-cancer agents” (Bioorg Med Chem Lett, 2010).
≈ marks a conversion by molar mass, not a printed value.

Experiments:
Type in all cases: functional, cell-based
HepG2 = assay: Cytotoxicity against human HepG2 cells by MTT assay
HL-60 = assay: Cytotoxicity against human HL60 cells by MTT assay
How it was run: (§1)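 In vitro MTT assay on human tumour cells: myeloid leukaemia K562 and HL-60, ovarian carcinoma Skov-3, epidermoid carcinoma A431, and lung adenocarcinoma A549. IC50 is the concentration that lowers optical density of treated cells by 50% relative to untreated cells. Values are means of three independent determinations.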

K562 = assay: Cytotoxicity against human K562 cells by MTT assay; how it was run: as §1
A-431 = assay: Cytotoxicity against human A431 cells by MTT assay; how it was run: as §1
A549 = assay: Cytotoxicity against human A549 cells by MTT assay; how it was run: as §1
SK-OV-3 = assay: Cytotoxicity against human SKOV3 cells by MTT assay; how it was run: as §1

| Compound | IC50 (HepG2) [µg/mL] | IC50 (HL-60) [µg/mL] | IC50 (K562) [µg/mL] | IC50 (A-431) [µg/mL] | IC50 (A549) [µg/mL] | IC50 (SK-OV-3) [µg/mL] |
| --- | --- | --- | --- | --- | --- | --- |
| COc1ccc(C(=O)c2nnn3c2NCC3)cc1 | > 200 | > 200 | 2.8 (≈ 11.5 µM) | > 200 | > 200 | 159 (≈ 651 µM) |
| Cc1ccc(C(=O)c2nnn3c2NCC3)cc1 | > 200 | > 200 | 9.4 (≈ 41.2 µM) | > 200 | > 200 | > 200 |
| O=C(c1ccccc1)c1nnn2c1NCC2 | > 200 | > 200 | 92 (≈ 429 µM) | > 200 | > 200 | > 200 |
| O=C(c1ccc(Cl)cc1)c1nnn2c1NCC2 | > 200 | > 200 | 16.1 (≈ 64.7 µM) | 57.6 (≈ 232 µM) | > 200 | > 200 |
| CC(=O)c1nnn2c1NCC2 | > 200 | > 200 | > 200 | > 200 | > 200 | > 200 |
| COc1ccc(C(=O)c2nnn3c2NCCC3)cc1 | > 200 | > 200 | 3.4 (≈ 13.2 µM) | 64.4 (≈ 249 µM) | > 200 | 190 (≈ 736 µM) |
| Cc1ccc(C(=O)c2nnn3c2NCCC3)cc1 | > 200 | > 200 | 1.5 (≈ 6.19 µM) | > 200 | > 200 | 124 (≈ 512 µM) |
| O=C(c1ccccc1)c1nnn2c1NCCC2 | > 200 | > 200 | 28.6 (≈ 125 µM) | > 200 | > 200 | > 200 |
| O=C(c1ccc(Cl)cc1)c1nnn2c1NCCC2 | > 200 | > 200 | 3.2 (≈ 12.2 µM) | > 200 | > 200 | > 200 |
| COc1ccc(C(=O)c2nnn3c2OCC3)cc1 | > 200 | 21.1 (≈ 86 µM) | 1 (≈ 4.08 µM) | 1.9 (≈ 7.75 µM) | 58 (≈ 237 µM) | 9.6 (≈ 39.1 µM) |
| Cc1ccc(C(=O)c2nnn3c2OCC3)cc1 | 198 (≈ 864 µM) | 13.7 (≈ 59.8 µM) | 127 (≈ 554 µM) | 12.7 (≈ 55.4 µM) | 79 (≈ 345 µM) | 8.5 (≈ 37.1 µM) |
| O=C(c1ccccc1)c1nnn2c1OCC2 | > 200 | 17.2 (≈ 79.9 µM) | > 200 | 10.8 (≈ 50.2 µM) | 78 (≈ 362 µM) | 66.1 (≈ 307 µM) |
| O=C(c1ccc(Cl)cc1)c1nnn2c1OCC2 | > 200 | 6.5 (≈ 26 µM) | > 200 | 3.8 (≈ 15.2 µM) | 42 (≈ 168 µM) | 8.6 (≈ 34.4 µM) |
